Rows were chosen to be rich in hits. Some 3.1% of all compounds tested hit in one or more screens of this group.
PGC1a acetyl inh – inhibitors of PGC1a acetylation signal, primary screen, cell-based, U2OS, AlphaScreen, inhibitor mode | AlphaScreen anti-acetyl-lysine; with virally co-expressed GCN5 acetyltransferase | inhibition, % at 15.6 µM | 0.17% of 350,000 active | AID 651687, 2012;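 active means every replicate shows inhibition of at least 40%; inconclusive means mean inhibition at least 40% but some replicate below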
FGF22 binding – binders of human FGF22 protein, primary screen, FGF22 synaptogenesis inhibitor project, biophysical, thermal shift, single point. Fibroblast growth factor 22 (Homo sapiens), Q9HCT0. 1.5% of 340,000 active. activity (Tm shift, normalised), % at 9.99 µM. AID 651658, 2012. recombinant FGF22 thermal shift, SYPRO orange fluorescence; percent of sucrose octasulfate shift, DMSO zero;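 active means mean Tm shift, scaled 0 neutral to 100 positive control, at about 1.3% or above, every replicate too, limit read from the data; inconclusive means no clear call, values can overlap the other calls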
Target sequence (Q9HCT0 whole entry, looked up): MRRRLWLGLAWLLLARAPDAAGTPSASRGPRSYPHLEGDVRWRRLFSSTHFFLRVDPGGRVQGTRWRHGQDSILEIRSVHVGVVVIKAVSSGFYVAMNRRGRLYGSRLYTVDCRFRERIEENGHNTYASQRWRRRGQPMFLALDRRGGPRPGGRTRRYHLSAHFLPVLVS
FN deposit inh – inhibitors of fibronectin matrix deposition, primary screen, AH1F cells, Alexa488-fibronectin fluorescence, plate reader. AH1F fibroblasts, overnight. inhibition, % at 12.6 µM. 0.086% of 350,000 active;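 active means mean inhibition across replicates of 30% or more, regardless of how many single replicates reach that level; inconclusive means mean under 30% yet at least half of replicates reach 30%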
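Material: AH1F fibroblast monolayer depositing Alexa488-labelled fibronectin into matrix / Amount: 10000 AH1F cells per well / Signal: fluorescence 485/525 nm / Medium: DMEM, 2% serum / Compound: single dose, pinned / Incubation: 1 h cell adhesion before compound, then overnight fibronectin incubation / Reagent: Alexa488-FN, 24 nM final / Read-out: inhibition of fibronectin deposition signal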
EWS-Fli inh – EWS/Fli-driven NR0B1 reporter inhibitors, primary screen, A673 cells, NR0B1 luciferase, luminescence, MLPCN library. 0.67% of 350,000 active. viability-normalised. inhibition, % at 12.6 µM;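 active means mean inhibition of at least 50% after viability correction, with every replicate also passing that limit; inconclusive means mean reaches 50% but only one of two replicates passes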;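 further: firefly luciferase signal divided by Alamar Blue viability fluorescence both relative to DMSO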
HIV Env fusion – inhibitors of HIV-1 Env-driven cell-cell fusion, primary screen, HeLa-JRFL effector, CEM21 target cells, luciferase; 1.1% of 360,000 active; AID 651610, 2012; inhibition, % at 12.3 µM;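 active means mean replicate inhibition score of at least 50 and every replicate individually at or above 50; inconclusive means only one of the two criteria met; inactive means mean below 50 and not all replicates reaching 50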
PAX8 inh HTS – inhibitors of PAX8-driven TPO luciferase reporter, primary screen, RMG-I cells, single concentration; SteadyGlo, 24 h; inhibition, % at 12.6 µM; 1.2% of 360,000 active; AID 652154, 2013;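 active means mean replicate inhibition at least 60% with every replicate also reaching 60%; inconclusive means only one of the two criteria is met; inactive means mean below 60% and not all replicates reaching 60%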;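 further: luciferase light reporting Pax8 driven TPO promoter activity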
Each line names hits and unclear results; the compound was inactive in the other large screens; [ ] = dose if it differs, or a comment.

CC(C)NC(=O)N(C)C[C@@H]1Oc2ccc(NC(=O)Nc3ccc(F)cc3)cc2C(=O)N([C@H](C)CO)C[C@H]1C	none (no result: FN deposit inh, HIV Env fusion)
Cc1ccc(S(=O)(=O)N2CCC(=O)N(CCOC(=O)Nc3cccc(Cl)c3)CC2)cc1	HIV Env fusion 92
O=C(Cc1ccccc1)N1CC[C@@H]2[C@@H](CO)Nc3ccc(-c4ccccc4)cc3[C@@H]21	none (no result: HIV Env fusion)
COc1cccc(-c2ccc(C3[C@H]4CNC[C@@H]3N4Cc3cc(F)ccc3F)cc2)c1 (stereo partly specified)	none (no result: PGC1a acetyl inh, FGF22 binding, HIV Env fusion, PAX8 inh HTS)
CO[C@@H]1CN(C)C(=O)c2cc(NC(=O)NC(C)C)ccc2OC[C@H](C)N(Cc2ccccn2)C[C@@H]1C	none (no result: HIV Env fusion)
Nc1cc(=O)[nH]n1C1CCCC1	none
CC(=O)Nc1ccc(C(=O)CSc2cc(C)c3cccc(C)c3n2)cc1	PAX8 inh HTS 123 (no result: HIV Env fusion)
CCCNC(=O)C[C@@H]1CC[C@H]2[C@@H](COC[C@H](O)CN2C(=O)C2CCOCC2)O1	none (no result: HIV Env fusion)
CC(C)C#Cc1cnc2c(c1)C(=O)N([C@H](C)CO)C[C@H](C)[C@@H](CN(C)C(=O)Nc1ccc(F)cc1)O2	none
O=C(Nc1cccnc1)Nc1cccc(F)c1	none (no result: PGC1a acetyl inh)
CCOc1cc2c(c3c1C(c1ccccc1)N(S(=O)(=O)c1ccc(C)cc1)C3)C(=O)C=CC2=O (stereo unspecified)	EWS-Fli inh 62
O=C(Nc1ccc(Cl)cc1)Nc1cccc(C(=O)O)c1	EWS-Fli inh 82, HIV Env fusion 71, PAX8 inh HTS 86
CCCSc1nc2ccccc2n1CC(=O)O	none
O=S(=O)(c1cccc(-c2nnc(-c3ccc(Br)cc3)o2)c1)N1CCCCCC1	HIV Env fusion 60.0 (no result: FGF22 binding, EWS-Fli inh, PAX8 inh HTS)
O=C(N/N=C/c1ccc(OC(F)F)cc1OC(F)F)c1cccc(S(=O)(=O)N2CCOCC2)c1	FGF22 binding 44.0 (no result: FN deposit inh)
Cc1ccc(S(=O)(=O)N[C@H]2C=C[C@H](CC(=O)N3CCN(c4ccccc4)CC3)O[C@@H]2CO)cc1	none
CCC(=O)N1C[C@@H]2[C@H](c3ccccc31)[C@H](CO)N2C(=O)CC	none (no result: FN deposit inh, HIV Env fusion)
COCCNC(=O)C[C@@H]1CC[C@@H]2[C@H](COC[C@@H](O)CN2Cc2cccc(-c3ccncc3)c2)O1	none
OC[C@H]1[C@H](c2ccc(-c3ccccc3)cc2)[C@H]2CN(Cc3ccccn3)CCCCN21	none (no result: FN deposit inh, HIV Env fusion)
O=C(NCc1cc(F)cc(F)c1)[C@@H]1[C@@H](CO)[C@@H]2Cn3c(cccc3=O)[C@H]1N2C(=O)c1ccccn1	none (no result: PGC1a acetyl inh, FGF22 binding, FN deposit inh, HIV Env fusion)
CCNC(=O)C[C@H]1CC[C@@H]2[C@H](COc3ccc(NC(=O)c4ccc(F)cc4)cc3C(=O)N2C)O1	none
COc1ccccc1-c1ccc2c(c1)[C@@H]1[C@@H](CCN1S(=O)(=O)c1ccccc1OC)[C@H](CO)N2	none (no result: HIV Env fusion)
COc1ccc(C(=O)Nc2ccc(-c3ccc(C)o3)cc2)cc1S(=O)(=O)N1CCOCC1	HIV Env fusion 63 (no result: FGF22 binding, EWS-Fli inh)
CO[C@H]1CN(C)C(=O)c2cc(NC(=O)Nc3ccc(Cl)cc3)ccc2OC[C@@H](C)N(C)C[C@@H]1C	none (no result: FGF22 binding)
Cc1ccc(S(=O)(=O)Nc2ccc3c(c2)C(=O)N([C@H](C)CO)C[C@@H](C)[C@H](CN(C)CC2CC2)OCCCC[C@@H](C)O3)cc1	none (no result: FGF22 binding)
CCN1/C(=C/c2ccc3cc(C)ccc3[n+]2C)Sc2ccc3sccc3c21	EWS-Fli inh 53.3, HIV Env fusion 61.0, PAX8 inh HTS 100.1
COC(=O)c1ccc(Cl)cc1NC(=O)/C=C/c1ccc(C)o1	FGF22 binding 44
O=C(c1cccc(C(F)(F)F)c1)C1CCCN(Cc2cccn2-c2ncccn2)C1 (stereo unspecified)	none (no result: PGC1a acetyl inh)
Cc1ccc(S(=O)(=O)Nc2ccc3c(c2)CC(=O)N([C@H](C)CO)C[C@@H](C)[C@H](CN(C)Cc2ccc4c(c2)OCO4)O3)cc1	none (no result: FN deposit inh, HIV Env fusion)
COc1ccc(NC(=O)CCS(=O)(=O)c2ccccc2Cl)cc1S(=O)(=O)Nc1ccc(Cl)cc1	EWS-Fli inh 57 (no result: PGC1a acetyl inh)
O=C(N/N=C/c1ccc(OCc2ccccc2)cc1)c1ccco1	none
CN(N=Nc1nc[nH]c1C(N)=O)C1CCCCC1	HIV Env fusion 56, PAX8 inh HTS 100
C/C(=N\NC(=O)CCc1c[nH]c2ccccc12)c1ccc([N+](=O)[O-])cc1	FGF22 binding 44 (no result: PGC1a acetyl inh)
COc1ccc(C)cc1NC(=O)CSc1nnc(CC(=O)Nc2cccc(C(F)(F)F)c2)n1C	HIV Env fusion 80 (no result: FGF22 binding, EWS-Fli inh, PAX8 inh HTS)
CN(C)C(=O)[C@H]1[C@H](CO)[C@H]2Cn3c(ccc(-c4ccccc4)c3=O)[C@@H]1N2Cc1ccccn1	none (no result: PGC1a acetyl inh, FN deposit inh, HIV Env fusion, PAX8 inh HTS)
CC(=O)OC(C)(C)/C=C/C(=O)[C@](C)(O)C1[C@H](O)C[C@@]2(C)C3CC=C4C(C=C(O[C@@H]5O[C@H](CO)[C@@H](O)[C@H](O)[C@H]5O)C(=O)C4(C)C)[C@]3(C)C(=O)C[C@]12C (stereo partly specified)	PAX8 inh HTS 101.7 (no result: PGC1a acetyl inh)
CC(C)n1c(SCC(=O)Nc2nc3c(s2)CCCC3)nc2c1c(=O)n(C)c(=O)n2C	HIV Env fusion 87 (no result: FGF22 binding, EWS-Fli inh)
C[C@@H]1CN([C@@H](C)CO)C(=O)c2cccc(NS(=O)(=O)c3cccs3)c2O[C@@H]1CN(C)S(=O)(=O)c1cccs1	none (no result: FN deposit inh)
COC(=O)Cn1c(=O)c(C(=O)CCl)c(N)n(Cc2ccccc2)c1=O	EWS-Fli inh inconclusive, PAX8 inh HTS 63.4
CC[C@@]12C(=O)N(c3cccc(F)c3)C(=O)N1[C@H](c1ccc(F)cc1)[C@@H]1C(=O)N(C3CCCCC3)C(=O)[C@@H]12	none (no result: FGF22 binding, FN deposit inh, EWS-Fli inh, HIV Env fusion, PAX8 inh HTS)
Nc1ccccc1SCC(=O)Nc1nc(-c2ccccc2)cs1	FGF22 binding 1.5 (no result: FN deposit inh)
CO[C@H]1CN(C)C(=O)c2cc(NS(=O)(=O)CC(F)(F)F)ccc2OC[C@H](C)N(Cc2nccs2)C[C@H]1C	none (no result: PAX8 inh HTS)
C[C@H]1CCCCO[C@H](CN(C)Cc2ccc(C(F)(F)F)cc2)[C@@H](C)CN([C@@H](C)CO)C(=O)c2cc(NC(=O)Cc3ccccc3)ccc2O1	HIV Env fusion inconclusive, PAX8 inh HTS 76.2
CO[C@H]1CN(C)C(=O)c2cc(NC(C)=O)ccc2OC[C@@H](C)N(Cc2nccs2)C[C@H]1C	HIV Env fusion 70.1[16.7 µM] (no result: PAX8 inh HTS)
COc1ccc(C(=O)O/N=C(\N)c2ccccn2)cc1	HIV Env fusion 70, PAX8 inh HTS 121
Cc1ccccc1S(=O)(=O)NC1OC(=O)C(Oc2ccccc2)=C1Br (stereo unspecified)	FGF22 binding 43.0 (no result: PGC1a acetyl inh)
C[C@@H]1CN([C@@H](C)CO)C(=O)c2ccccc2-c2ccccc2CO[C@@H]1CN(C)Cc1ccc2c(c1)OCCN2C	PAX8 inh HTS 90
CCCNC(=O)c1nnsc1S(=O)(=O)c1ccc(Cl)cc1	PAX8 inh HTS 112.0
Cn1cnc([N+](=O)[O-])c1Sc1nc(N)nc2c1ncn2C1CC(O)C(CO)O1 (stereo unspecified)	HIV Env fusion inconclusive, PAX8 inh HTS 74.1
O=C(c1ccccc1)c1ccc[nH]1	FGF22 binding 43 (no result: HIV Env fusion)
